The source of these data is ChEMBL document CHEMBL3286354, “9- and 11-Substituted 4-azapaullones are potent and selective inhibitors of African trypanosoma” (Eur J Med Chem, 2014).

Some results are limits rather than exact numbers.

Data set [1] concerns the target T1, Trypanothione synthetase (Trypanosoma brucei brucei) (UniProt Q86MC2).
T1 sequence (whole entry): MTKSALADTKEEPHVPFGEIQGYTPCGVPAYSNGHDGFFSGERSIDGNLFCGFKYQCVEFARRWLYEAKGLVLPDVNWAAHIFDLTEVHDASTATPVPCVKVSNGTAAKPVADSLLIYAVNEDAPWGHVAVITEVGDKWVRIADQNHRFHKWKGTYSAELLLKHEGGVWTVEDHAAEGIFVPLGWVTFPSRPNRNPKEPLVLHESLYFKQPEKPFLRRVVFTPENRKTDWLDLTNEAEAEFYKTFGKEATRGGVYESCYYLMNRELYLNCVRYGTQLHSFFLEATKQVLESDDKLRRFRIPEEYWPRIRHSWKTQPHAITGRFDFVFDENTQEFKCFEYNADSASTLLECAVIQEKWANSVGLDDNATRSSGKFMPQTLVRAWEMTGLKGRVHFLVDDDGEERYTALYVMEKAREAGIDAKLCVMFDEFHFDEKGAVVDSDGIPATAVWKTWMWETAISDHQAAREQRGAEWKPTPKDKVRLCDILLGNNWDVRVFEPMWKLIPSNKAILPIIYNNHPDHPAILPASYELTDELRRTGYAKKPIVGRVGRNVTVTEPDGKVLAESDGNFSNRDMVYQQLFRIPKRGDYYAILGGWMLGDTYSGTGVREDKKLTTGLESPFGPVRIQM
The data set can be described thus: Inhibition of Trypanosoma brucei brucei trypanothione synthetase assessed as residual activity at 30 uM after 15 mins incubation by Biomol Green phosphate release absorbance assay.

Data set [2] in a line: Toxicity in mouse macrophages at 56 uM after 24 hrs by xCELLingence assay relative to control. Type of data set: cell-based. To be noted: macrophage. In a few lines: (§1)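 Mouse bone marrow-derived macrophages were seeded at 7.5×10^4 per well in DMEM with 2 mM L-glutamine and 10% heat-inactivated FCS for 24 h. They were then exposed for 24 h to each compound at its highest soluble concentration. Impedance (cell index) was read every 30 min. % toxicity = 100 − (cell index compound / cell index medium × 100).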

In data set [3] the test system is Trypanosoma brucei brucei. Put plainly: Antitrypanosomal activity against Trypanosoma brucei brucei 427 assessed as viability at 30 uM after 24 hrs by Flow cytometry relative to control. It is filed as functional. In a few lines:
(§2)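 Single-concentration primary screen on infective T. b. brucei 427, seeded at 5×10^5 cells/mL in HMI-9/10% FBS, 37 °C, 5% CO2, for 24 h. Live cells were counted by flow cytometry with propidium iodide gating over a fixed 60 s acquisition. % viability is relative to the DMSO proliferation control. Triplicates; error as 2 SD.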

Data set [4] can be described thus: Toxicity in mouse macrophages at 54 uM after 24 hrs by xCELLingence assay relative to control. The settings on record: macrophage. It is filed as cell-based. In a few lines:
as §1

In the next data set the target is CDK9/cyclin T1 (Homo sapiens, UniProt P50750). The data set can be described thus: Inhibition of human recombinant CDK9/cyclin T. It is filed as protein-complex assay. In short, it runs like this:
(§3)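 Radiometric kinase assays in buffer A (10 mM MgCl2, 1 mM EGTA, 1 mM DTT, 25 mM Tris-HCl pH 7.5, heparin) or buffer B, with ATP, 30 min at 30 °C. Products were captured on P81 phosphocellulose, washed in 1% phosphoric acid and scintillation counted. Activity is % of the uninhibited control. Substrates: histone H1 for CDK2/CDK5 (BSA added for CDK5), CDK7/9-Tide for CDK9, RS peptide for DYRK1A/CLK1, GS-1 for GSK-3, CKS peptide for CK1.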

A short description of data set [5]: Inhibition of pig brain CK1 delta/epsilon using CKS peptide substrate. The arrangement: species or system Sus scrofa. In short, it runs like this: as §3
Data set [6] can be described thus: Inhibition of starfish CDK1/cyclinB using histone H1 substrate.
The target of data set [7] is Dual specificity tyrosine-phosphorylation-regulated kinase 1A (Homo sapiens, UniProt Q13627). The data set can be described thus: Inhibition of human recombinant DYRK1A. In short, it runs like this:
as §3

Data set [8] in a line: Toxicity in mouse macrophages at 26 uM after 24 hrs by xCELLingence assay relative to control. Type of data set: cell-based. The settings on record: macrophage. In short, it runs like this:
as §1

Data set [9] deals with Glycogen synthase kinase-3 (Sus scrofa, UniProt B2LUN4+I6LNT8). Put plainly: Inhibition of pig brain GSK-3alpha/beta using GS-1 peptide substrate. In short, it runs like this:
as §3

For data set [10], the target named is Dual specificity protein kinase CLK1 (Mus musculus, UniProt P22518). Put plainly: Inhibition of mouse recombinant CLK1. In a few lines:
as §3

Data set [11] concerns Trypanosoma brucei brucei. Put plainly: Antitrypanosomal activity against Trypanosoma brucei brucei 427 assessed as viability after 24 hrs by Flow cytometry. Type of data set: functional, organism-based. The settings on record: Trypanosoma brucei, 427, 24 h. In short, it runs like this:
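Infective bloodstream T. b. brucei 427 (cell line 449 carrying a redox biosensor) in HMI-9 with 10% FBS at 37 °C, 5% CO2. Cells were seeded at 5×10^5 cells/mL with two-fold serial dilutions from DMSO stocks and incubated 24 h. Viability was by propidium iodide exclusion flow cytometry. EC50 came from a sigmoidal Boltzmann fit or non-linear extrapolation, with error as 2 SD.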

Data set [12] has as its target Cyclin-dependent kinase 5/CDK5 activator 1 (Homo sapiens, UniProt Q00535). The data set can be described thus: Inhibition of human recombinant CDK5/p25. Type of data set: protein-complex assay. In short, it runs like this: as §3
Data set [13] deals with Trypanosoma brucei brucei. Put plainly: Antitrypanosomal activity against Trypanosoma brucei brucei 427 assessed as viability at 5 uM after 24 hrs by Flow cytometry relative to control. Type of data set: functional. In short, it runs like this: as §2
Data set [14] concerns the target Cyclin-dependent kinase 2/cyclin E1 (Homo sapiens, UniProt P24941). Put plainly: Inhibition of human recombinant CDK2/cyclin E. It is filed as protein-complex assay. In a few lines: as §3
Data set [15] can be described thus: Toxicity in mouse macrophages at 12 uM after 24 hrs by xCELLingence assay relative to control. Type of data set: cell-based. To be noted: macrophage. In a few lines: as §1
Data set [16] can be described thus: Toxicity in mouse macrophages at 58 uM after 24 hrs by xCELLingence assay relative to control. Type of data set: cell-based. The settings on record: macrophage. In a few lines:
as §1

Data set [17] can be described thus: Toxicity in mouse macrophages at 24 uM after 24 hrs by xCELLingence assay relative to control. It is filed as cell-based. To be noted: macrophage. In short, it runs like this: as §1
Data set [18] can be described thus: Toxicity in mouse macrophages at 10 uM after 24 hrs by xCELLingence assay relative to control. Type of data set: cell-based. To be noted: macrophage. In short, it runs like this:
as §1

A short description of data set [19]: Toxicity in mouse macrophages at 59 uM after 24 hrs by xCELLingence assay relative to control. Type of data set: cell-based. The settings on record: macrophage. In a few lines:
as §1

The nature of data set [20]: Toxicity in mouse macrophages at 60 uM after 24 hrs by xCELLingence assay relative to control. It is filed as cell-based. The settings on record: macrophage. In short, it runs like this:
as §1

Data set [21] is described as follows: Toxicity in mouse macrophages at 48 uM after 24 hrs by xCELLingence assay relative to control. Type of data set: cell-based. The settings on record: macrophage. In short, it runs like this:
as §1

A short description of data set [22]: Toxicity in mouse macrophages at 5 uM after 24 hrs by xCELLingence assay relative to control. Type of data set: cell-based. The settings on record: macrophage. In short, it runs like this:
as §1

A short description of data set [23]: Toxicity in mouse macrophages at 29 uM after 24 hrs by xCELLingence assay relative to control. It is filed as cell-based. To be noted: macrophage. In a few lines:
as §1

Sequence of Cyclin-dependent kinase 5/CDK5 activator 1 (Q00535 whole entry): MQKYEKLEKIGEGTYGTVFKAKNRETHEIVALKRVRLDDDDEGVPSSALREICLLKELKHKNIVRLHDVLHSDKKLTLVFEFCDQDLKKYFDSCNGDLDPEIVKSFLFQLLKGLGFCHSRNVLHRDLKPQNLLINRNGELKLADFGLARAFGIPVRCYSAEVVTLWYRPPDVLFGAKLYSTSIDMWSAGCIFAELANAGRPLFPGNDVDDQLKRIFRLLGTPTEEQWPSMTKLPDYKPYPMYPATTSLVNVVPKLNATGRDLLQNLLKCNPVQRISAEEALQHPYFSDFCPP
Sequence of Cyclin-dependent kinase 5/CDK5 activator 1 (Q15078 whole entry, further chain): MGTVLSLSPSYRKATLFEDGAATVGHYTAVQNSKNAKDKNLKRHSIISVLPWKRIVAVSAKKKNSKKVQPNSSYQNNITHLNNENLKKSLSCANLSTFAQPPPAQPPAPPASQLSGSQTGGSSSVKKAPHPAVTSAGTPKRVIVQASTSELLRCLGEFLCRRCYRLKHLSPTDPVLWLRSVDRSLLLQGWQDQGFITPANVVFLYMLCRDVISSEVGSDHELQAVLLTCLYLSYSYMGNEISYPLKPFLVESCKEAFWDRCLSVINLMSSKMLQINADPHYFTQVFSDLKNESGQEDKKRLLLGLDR
Sequence of Dual specificity protein kinase CLK1 (P22518 whole entry): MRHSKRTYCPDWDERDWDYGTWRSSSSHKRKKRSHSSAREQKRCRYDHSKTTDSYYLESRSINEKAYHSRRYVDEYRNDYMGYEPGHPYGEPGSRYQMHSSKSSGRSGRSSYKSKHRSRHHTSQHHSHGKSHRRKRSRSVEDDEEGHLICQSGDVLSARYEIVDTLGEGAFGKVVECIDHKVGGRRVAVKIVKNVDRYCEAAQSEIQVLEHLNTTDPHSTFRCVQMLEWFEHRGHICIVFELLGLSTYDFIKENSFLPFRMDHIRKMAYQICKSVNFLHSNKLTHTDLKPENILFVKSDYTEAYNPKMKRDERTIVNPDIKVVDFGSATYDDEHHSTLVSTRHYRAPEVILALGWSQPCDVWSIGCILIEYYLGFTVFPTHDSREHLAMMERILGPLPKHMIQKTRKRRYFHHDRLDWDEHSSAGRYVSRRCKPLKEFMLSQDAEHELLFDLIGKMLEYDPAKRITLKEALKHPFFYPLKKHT
Sequence of CDK9/cyclin T1 (O60563 whole entry): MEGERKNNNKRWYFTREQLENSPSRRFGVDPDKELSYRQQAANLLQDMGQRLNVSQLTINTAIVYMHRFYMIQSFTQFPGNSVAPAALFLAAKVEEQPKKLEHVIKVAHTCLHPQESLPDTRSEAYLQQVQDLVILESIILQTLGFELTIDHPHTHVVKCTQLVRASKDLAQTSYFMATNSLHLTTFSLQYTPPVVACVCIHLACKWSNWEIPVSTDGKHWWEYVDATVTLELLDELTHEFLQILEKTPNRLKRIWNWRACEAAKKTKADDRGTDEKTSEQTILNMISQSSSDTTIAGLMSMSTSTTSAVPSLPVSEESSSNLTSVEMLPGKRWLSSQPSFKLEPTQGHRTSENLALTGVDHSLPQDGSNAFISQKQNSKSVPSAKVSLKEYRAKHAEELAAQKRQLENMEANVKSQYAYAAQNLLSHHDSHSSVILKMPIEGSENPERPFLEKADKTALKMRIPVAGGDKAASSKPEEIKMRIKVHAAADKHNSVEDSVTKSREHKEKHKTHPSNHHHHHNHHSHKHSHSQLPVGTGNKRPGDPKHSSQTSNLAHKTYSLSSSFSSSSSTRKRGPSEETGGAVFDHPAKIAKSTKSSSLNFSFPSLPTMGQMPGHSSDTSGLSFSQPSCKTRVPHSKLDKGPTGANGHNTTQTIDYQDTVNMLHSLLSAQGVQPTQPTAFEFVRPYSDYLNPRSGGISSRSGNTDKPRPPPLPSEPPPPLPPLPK
Sequence of CDK9/cyclin T1 (P50750 whole entry): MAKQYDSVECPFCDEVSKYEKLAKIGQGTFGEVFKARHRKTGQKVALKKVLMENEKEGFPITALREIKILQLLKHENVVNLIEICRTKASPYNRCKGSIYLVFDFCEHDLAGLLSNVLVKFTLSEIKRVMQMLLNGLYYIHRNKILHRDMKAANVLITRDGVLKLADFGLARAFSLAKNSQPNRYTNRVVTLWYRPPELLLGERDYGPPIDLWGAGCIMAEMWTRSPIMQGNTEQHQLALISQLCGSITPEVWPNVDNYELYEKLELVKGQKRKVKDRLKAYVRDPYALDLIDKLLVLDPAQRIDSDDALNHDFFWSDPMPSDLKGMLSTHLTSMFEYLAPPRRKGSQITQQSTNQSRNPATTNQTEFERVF

With `CCN(CC)C(=O)/C=C/c1cccc2c3c([nH]c12)-c1cccnc1NC(=O)C3`, the values for the Activity in data set [1], in [2] and in [3] were 102%, less than 0% and 81.6%, respectively.

Take `O=C1Cc2c([nH]c3ccc(/C=C/C(=O)c4ccco4)cc23)-c2cccnc2N1`: the results for the Activity in [1], in data set [4] and in data set [3] were 90.2%, 17.6% and 21.9%, respectively.

Turning to `O=C1Cc2c([nH]c3c(/C=C/C(=O)c4ccccc4)cccc23)-c2cccnc2N1`, the IC50 (on CDK9/cyclin T1; in data set [5]; in [6]; in data set [7]; in [9]; in data set [10]) was more than 10 µM in each case. In addition, the IC50 in data set [12] and in [14] was more than 10 µM in each case. In addition, the Activity was 91.1% in [1], 28.3% in data set [8] and less than 10% in data set [13]. In addition, the EC50 in data set [11] worked out at 0.18 µM.

For the compound `COc1ccc(C(=O)/C=C/c2ccc3[nH]c4c(c3c2)CC(=O)Nc2ncccc2-4)cc1`, the Activity in data set [1] was 77.6%; in data set [15] it was 20.3%; in [13], 44.5%.

Regarding `O=C(/C=C/c1ccc2[nH]c3c(c2c1)CC(=O)Nc1ncccc1-3)Nc1ccccc1`, the Activity in data set [1] was 68.1%; in data set [16], less than 0%; in [13], less than 10%. Moreover, in [11], the EC50 came to 2.5 µM.

Consider `O=C(/C=C/c1cccc2c3c([nH]c12)-c1cccnc1NC(=O)C3)NCc1ccccc1`, for which the values for the Activity in data set [1], in data set [17] and in data set [13] were 81.8%, 4.16% and less than 10%, respectively. Moreover, in data set [11], the 50% effective concentration (EC50) was 0.45 µM.

As for `O=C1Cc2c([nH]c3ccc(I)cc23)-c2cccnc2N1`, the results for the Activity in data set [1], in data set [18] and in [3] were 96.7%, 12.3% and 72.1%, respectively.

As for `CCN(CC)C(=O)/C=C/c1ccc2[nH]c3c(c2c1)CC(=O)Nc1ncccc1-3`, the Activity in [1] is 91.5%; in data set [3] it was 22.1%; in data set [19] it was less than 0%.

For `O=C(/C=C/c1cccc2c3c([nH]c12)-c1cccnc1NC(=O)C3)Nc1ccccc1`, the half-inhibitory concentration (IC50) on CDK9/cyclin T1 was more than 10 µM; in [5], 0.49 µM; in data set [6] it was more than 10 µM; in [7] it was more than 10 µM; in data set [9] it was more than 10 µM; in data set [10], more than 10 µM. The IC50 in data set [12] and in [14] was more than 10 µM in each case. Also, the Activity was 74.7% in data set [20], 94.6% in data set [1] and less than 10% in data set [13]. Also, in data set [11], the EC50 was 0.12 µM.

Regarding `COc1ccc(C(=O)/C=C/c2cccc3c4c([nH]c23)-c2cccnc2NC(=O)C4)cc1`, the Activity in data set [21] came to 16.5%; in data set [1], 80.4%; in data set [3], 79.9%.

Take `O=C1Cc2c([nH]c3c(I)cccc23)-c2cccnc2N1`: the Activity came out at 112% in data set [1], 4.4% in [22] and 61.3% in data set [3].

Take `O=C(/C=C/c1ccc2[nH]c3c(c2c1)CC(=O)Nc1ncccc1-3)NCc1ccccc1`: the Activity was 67.5% in [1], 12.1% in data set [13] and less than 0% in [23].

As for `O=C1Cc2c([nH]c3ccc(/C=C/C(=O)c4ccccc4)cc23)-c2cccnc2N1`, the Activity was found to be 61.9% in data set [1], 7.6% in [8] and 54% in data set [13].

Turning to `O=C1Cc2c([nH]c3c(/C=C/C(=O)c4ccc(Cl)cc4)cccc23)-c2cccnc2N1`, the figures for the Activity in [1], in data set [15] and in data set [13] were 73.2%, 9.2% and 74.6%, respectively.

On to `O=C1Cc2c([nH]c3ccc(/C=C/C(=O)c4ccc(Cl)cc4)cc23)-c2cccnc2N1`, for which the Activity in [21] was determined as 4.73%; in data set [1], 79.8%; in [13], 38.4%.
